Experiment: Antiglycation activity assessed as inhibition of BSA-derived advance glycated end product formation after 9 days by spectrophotometry; call rule not given here
Assay type: physicochemical
In short: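 BSA (100 mg/ml) incubated with 14 mM methylglyoxal in 0.1 M phosphate buffer pH 7.4 containing NaN₃ (30 mM), aseptic, 37 °C for 9 days, with or without various concentrations of test compounds (DMSO stocks); triplicate samples. AGE-related fluorescence read; % inhibition = (1 − fluorescence of test/fluorescence of control) × 100.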

Row | IC50 | IC50 (read-out: IC50) [µM] | Structure (SMILES)
1 |  | 366 | COc1ccc(/C=N/N=C2\C(=O)Nc3c(Cl)ccc(Cl)c32)cc1OC
2 | Not Active |  | O=C1Nc2ccccc2/C1=N/N=C/c1ccc2ccccc2c1
3 |  | 380 | O=C1Nc2ccccc2/C1=N/N=C/c1cccc2ccccc12
4 |  | 362 | O=C1Nc2ccccc2/C1=N/N=C/c1ccccc1F
5 | Not Active |  | O=C1Nc2c(Cl)ccc(Cl)c2/C1=N/N=C/c1ccccc1F
6 |  | 406 | CN(C)c1ccc(/C=N/N=C2\C(=O)Nc3ccccc32)cc1
7 |  | 359 | COc1cccc(/C=N/N=C2\C(=O)Nc3ccccc32)c1O
8 |  | 244 | O=C1Nc2ccccc2/C1=N/N=C/c1ccccc1[N+](=O)[O-]
9 |  | 416 | CCOc1ccccc1/C=N/N=C1\C(=O)Nc2ccccc21
10 |  | 258 | O=C1Nc2ccccc2/C1=N/N=C/c1ccc([N+](=O)[O-])cc1
11 | Not Active |  | O=C1Nc2ccccc2/C1=N/N=C/c1ccc(F)cc1
12 |  | 313 | O=C1Nc2ccccc2/C1=N/N=C/c1ccc(O)cc1
13 |  | 312 | O=C1Nc2ccccc2/C1=N/N=C/c1cccc(Cl)c1
14 |  | 294 | C[C@@H]1O[C@@H](OC[C@H]2O[C@@H](Oc3c(-c4ccc(O)c(O)c4)oc4cc(O)cc(O)c4c3=O)[C@H](O)[C@@H](O)[C@@H]2O)[C@H](O)[C@H](O)[C@H]1O [RUTIN]

Continued, molecule first:

Row | Structure (SMILES) | IC50 | IC50 (read-out: IC50) [µM]
15 | COc1ccc(/C=N/N=C2\C(=O)Nc3ccc(Cl)cc32)cc1OC | Not Active | 
16 | O=C1Nc2ccc(Cl)cc2/C1=N/N=C/c1ccc(F)cc1 | Not Active | 
17 | O=C1Nc2ccc(Cl)cc2/C1=N/N=C/c1ccc(O)c(O)c1 |  | 469
18 | O=C1Nc2ccccc2/C1=N/N=C/c1ccc(Cl)c(Cl)c1 | Not Active | 
19 | CCOc1ccc(/C=N/N=C2\C(=O)Nc3ccccc32)cc1 | Not Active | 
20 | O=C1Nc2ccccc2/C1=N/N=C/c1ccccc1O |  | 444
21 | O=C1Nc2ccccc2/C1=N/N=C/c1cc(Cl)ccc1O |  | 634
22 | O=C1Nc2ccccc2/C1=N/N=C/c1ccc(O)c(O)c1 |  | 291
23 | Cc1ccc(O)c(/C=N/N=C2\C(=O)Nc3ccccc32)c1 | Not Active | 
24 | O=C1Nc2ccc(Cl)cc2/C1=N/N=C/c1ccccc1O | Not Active | 
25 | COc1cccc(/C=N/N=C2\C(=O)Nc3c(Cl)ccc(Cl)c32)c1O | Not Active | 
26 | O=C1Nc2ccccc2/C1=N/N=C/c1cccc(O)c1 |  | 634
27 | COc1ccccc1/C=N/N=C1\C(=O)Nc2ccccc21 |  | 458
28 | O=C1Nc2c(Cl)ccc(Cl)c2/C1=N/N=C/c1ccc2ccccc2c1 |  | 416

— ChEMBL document CHEMBL1152678, “Synthesis of bis-Schiff bases of isatins and their antiglycation activity” (Bioorg Med Chem, 2009)
